{"data": "Results from different studies", "target": "Serine/threonine-protein kinase pim-3 (PIM3, Homo sapiens, UniProt Q86V86)", "note": "Protocols differ between the studies behind these lines."}
{"SMILES": "Nc1nc(Nc2ccccc2)sc1C(=O)c1c(F)cccc1F", "observed": "enzyme activity", "action": "inhibitor", "concentration": "10 µM", "quantity": "remaining activity", "result": "69%"}
{"SMILES": "CCN(CC)c1ccc(C2=NNC(=O)CC2C)cc1[N+](=O)[O-] (stereo not shown)", "observed": "enzyme activity", "action": "inhibitor", "concentration": "10 µM", "quantity": "remaining activity", "result": "96%"}
{"SMILES": "CNC(=O)c1cc(Oc2ccc(NC(=O)Nc3ccc(Cl)c(C(F)(F)F)c3)cc2)ccn1", "observed": "enzyme activity", "action": "inhibitor", "concentration": "0.3 µM", "quantity": "inhibition", "result": "-12%"}
{"SMILES": "CC(C)(O)[C@H]1CC[C@H](Nc2ccc3ncc(-c4cccc(C(F)(F)F)c4)n3n2)CC1", "observed": "enzyme activity", "action": "inhibitor", "concentration": "1 µM", "quantity": "remaining activity", "result": "3.14%"}
{"SMILES": "CC/C(=N\\NC(=O)NCc1cccc(O)c1)c1ccc(O)c(C)c1O", "observed": "enzyme activity", "action": "inhibitor", "concentration": "0.1 µM", "quantity": "inhibition", "result": "4.6%"}
{"SMILES": "Cc1cc(NC(=O)c2cccc3cc(-c4cccc5[nH]nc(N)c45)ccc23)ccc1F", "observed": "enzyme activity", "action": "inhibitor", "concentration": "0.1 µM", "quantity": "activity vs control", "result": "113%"}
{"SMILES": "FC(F)c1nc2ccccc2n1-c1nc(N2CCOCC2)nc(N2CCOCC2)n1", "observed": "enzyme activity", "action": "inhibitor", "concentration": "10 µM", "quantity": "remaining activity", "result": "76%"}
{"SMILES": "O=C(Nc1cnn(-c2csc(C(=O)NC3COC3)c2)c1)Nc1ccccc1Cl", "observed": "enzyme activity", "action": "inhibitor", "concentration": "5 µM", "quantity": "remaining activity", "result": "61.2%"}
{"SMILES": "Cc1ccc(NC(=O)c2ccc(C)c(C(F)(F)F)c2)cc1C#Cc1nn(C2CCC(O)CC2)c2ncnc(N)c12 (stereo not shown)", "observed": "cell-free assay", "concentration": "10 µM", "quantity": "remaining signal", "result": "99%"}
{"SMILES": "O=C(N1CCS(=O)(=O)CC1)N1C[C@H](c2ccc(OC(F)(F)F)cc2)C[C@H](c2nc(C3CC3)no2)C1", "observed": "cell-free assay", "method": "competition with immobilised ligand", "concentration": "1 µM", "quantity": "remaining binding", "result": "100%"}
{"SMILES": "CS(=O)(=O)Nc1cccc(-c2csc(NC(=O)CSc3nc4nccnc4c(=O)n3CCc3ccccc3)n2)c1", "observed": "enzyme activity", "action": "inhibitor", "concentration": "10 µM", "quantity": "inhibition", "result": "1%"}
{"SMILES": "O=C(O)[C@H]1[C@H](Cn2nnc3ccccc3c2=O)CC[C@@H]1C(=O)c1ccc(OCCC2CCOCC2)cc1", "observed": "cell-free assay", "method": "competition with immobilised ligand", "concentration": "1 µM", "quantity": "remaining binding", "result": "86%"}
{"SMILES": "COc1cc(Cl)c(C(=O)N[C@@H](CN[C@H]2CC[C@@H](N)CC2)Cc2ccc(C#N)cc2)cc1-c1ccc(CN[C@H](C)c2ccc(C)cc2)o1", "observed": "enzyme activity", "action": "inhibitor", "concentration": "1 µM", "quantity": "remaining activity", "result": "84%"}
{"SMILES": "CCN(CC)CCNC(=O)c1c(C)[nH]c(/C=C2\\C(=O)Nc3ccc(F)cc32)c1C", "observed": "enzyme activity", "action": "inhibitor", "concentration": "0.3 µM", "quantity": "inhibition", "result": "-17%"}
{"SMILES": "CN(C)C(=O)Cn1cc(-c2nc([C@@](C)(c3ccc(-c4cnc(N)nc4)cc3)C3CC3)no2)cn1", "observed": "cell-free assay", "method": "competition with immobilised ligand", "concentration": "1 µM", "quantity": "remaining binding", "result": "96%"}
{"SMILES": "O=C(Nc1cnn(-c2csc(C(=O)NC3COC3)c2)c1)Nc1c(F)cccc1Cl", "observed": "enzyme activity", "action": "inhibitor", "concentration": "5 µM", "quantity": "remaining activity", "result": "73.9%"}
{"SMILES": "Cc1ccc(Nc2nccc(N(C)c3ccc4c(C)n(C)nc4c3)n2)cc1S(N)(=O)=O", "observed": "enzyme activity", "action": "inhibitor", "concentration": "0.5 µM", "quantity": "remaining activity", "result": "81.6%"}
{"SMILES": "Cc1cc(C)c(-n2ccn3nc(-c4cccnc4)cc23)cc1NC(=O)c1cc(C#N)cc(S(F)(F)(F)(F)F)c1", "observed": "cell-free assay", "method": "competition with immobilised ligand", "concentration": "0.1 µM", "quantity": "remaining binding", "result": "83.1%"}
{"SMILES": "O=C1Nc2ccc(Cl)cc2C1=Cc1cc(Cl)c(O)c(Cl)c1", "observed": "cell-free assay", "concentration": "0.5 µM", "quantity": "remaining signal", "result": "14.5%"}
{"SMILES": "Nc1nc(NC2CCCCC2)sc1C(=O)c1ccccc1", "observed": "enzyme activity", "action": "inhibitor", "concentration": "10 µM", "quantity": "remaining activity", "result": "69%"}
{"SMILES": "CC(=O)N1CCC(c2ccc(C(=O)NC3=NCCN3)cc2C(F)(F)F)CC1", "observed": "cell-free assay", "method": "competition with immobilised ligand", "concentration": "1 µM", "quantity": "remaining binding", "result": "100%"}
{"SMILES": "COc1cc(Nc2cnc(C#N)c(O[C@H](C)CN(C)C)n2)ncc1-c1cnn(C)c1", "observed": "enzyme activity", "action": "inhibitor", "method": "radiometric", "concentration": "1 µM", "quantity": "remaining activity", "result": "58%"}
{"SMILES": "CCC(=O)N[C@H]1CC[C@@H](C(=O)N(C)c2ccc(-c3nc4ccccc4o3)cc2)C1", "observed": "cell-free assay", "method": "competition with immobilised ligand", "concentration": "1 µM", "quantity": "remaining binding", "result": "100%"}
{"SMILES": "CC(C)(C)c1nc2c(s1)c1nc(N)ncc1c1ccc(NS(=O)(=O)c3c(F)cccc3F)c(F)c12", "observed": "enzyme activity", "action": "inhibitor", "method": "radiometric", "concentration": "1 µM", "quantity": "remaining activity", "result": "105%"}
{"SMILES": "CC(=O)C1=C(C)N(c2cccc(C(F)(F)F)c2)C(=O)N[C@@H]1c1ccc(C#N)nc1", "observed": "cell-free assay", "method": "competition with immobilised ligand", "concentration": "1 µM", "quantity": "remaining binding", "result": "100%"}
{"SMILES": "Cn1c2c(c3ccc(Cl)c(Cl)c31)C(C#N)C1(CCNCC1)NC2=O (racemic)", "observed": "thermal stability", "method": "DSF", "concentration": "10 µM", "quantity": "ΔTm", "result": "> 8 °C"}
{"SMILES": "O=C(NCc1ncc(C(F)(F)F)cc1Cl)c1ccc2c(c1)C1(CCS(=O)(=O)CC1)[C@H](C1CC1)N2S(=O)(=O)c1ccc(F)cc1", "observed": "cell-free assay", "method": "competition with immobilised ligand", "concentration": "1 µM", "quantity": "remaining binding", "result": "100%"}
{"SMILES": "COc1cc(Nc2c(C#N)cnc3cc(OCCCN4CCN(C)CC4)c(OC)cc23)c(Cl)cc1Cl", "observed": "cell-free assay", "concentration": "0.5 µM", "quantity": "remaining signal", "result": "97.7%"}
